From ChEMBL document CHEMBL3758168, “Hybrid triazoles: Design and synthesis as potential dual inhibitor of growth and efflux inhibition in tuberculosis” (Eur J Med Chem, 2016)
≈ marks a conversion by molar mass, not a printed value.

How the values were obtained:
[1] = test system: Mycobacterium tuberculosis; test: Antibacterial activity against Mycobacterium tuberculosis H37Rv ATCC 27294T assessed as ofloxacin MIC at 1 ug/ml after 7 days by microdilution checkerboard assay; type: functional; conditions: 168 h
How it was run: (§1)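 Two-dimensional checkerboard in H37Rv at 10^5 CFU/ml in MB7H9/OADC. Partner drug (amikacin, EtBr, isoniazid, ofloxacin or rifampin) two-fold serially diluted across columns 3-11. Test compound two-fold serially diluted down rows 2-6. Plates incubated 7 days at 37 °C, then MTT added overnight. […] Run in triplicate.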

[2] = test system: Mycobacterium tuberculosis; test: Antibacterial activity against Mycobacterium tuberculosis H37Rv ATCC 27294T assessed as amikacin MIC at 2 ug/ml after 7 days by microdilution checkerboard assay; type: functional; conditions: 168 h; how it was run: as §1
[3] = test system: Mycobacterium tuberculosis; test: Antibacterial activity against Mycobacterium tuberculosis H37Rv ATCC 27294T assessed as amikacin MIC at 4 ug/ml after 7 days by microdilution checkerboard assay; type: functional; conditions: 168 h; how it was run: as §1
[4] = test system: Mycobacterium tuberculosis; test: Anti-tubercular activity against Mycobacterium tuberculosis H37Rv ATCC 27294T after 7 days by mircodilution method; type: functional; conditions: 168 h
How it was run: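 H37Rv grown static in MB7H9 + 10% OADC at 37 °C to OD600 0.8, then diluted to about 10^5 cells/ml. Mixed 1:1 with two-fold serial dilutions in MB7H9/OADC and incubated 7 days at 37 °C. MTT added to final 2.5% and plates incubated overnight. MIC is the lowest concentration with no colour change. Run in triplicate.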

[5] = test system: Mycobacterium tuberculosis; test: Antibacterial activity against Mycobacterium tuberculosis H37Rv ATCC 27294T assessed as amikacin MIC at 1 ug/ml after 7 days by microdilution checkerboard assay; type: functional; conditions: 168 h; how it was run: as §1
[6] = test system: Mycobacterium tuberculosis; test: Antibacterial activity against Mycobacterium tuberculosis H37Rv ATCC 27294T assessed as ofloxacin MIC at 4 ug/ml after 7 days by microdilution checkerboard assay; type: functional; conditions: 168 h; how it was run: as §1
[7] = test system: Mycobacterium tuberculosis; test: Antibacterial activity against Mycobacterium tuberculosis H37Rv ATCC 27294T assessed as ethidium bromide MIC at 2 ug/ml after 7 days by microdilution checkerboard assay; type: functional; conditions: 168 h; how it was run: as §1
[8] = test system: Mycobacterium tuberculosis; test: Antibacterial activity against Mycobacterium tuberculosis H37Rv ATCC 27294T assessed as ethidium bromide MIC at 1 ug/ml after 7 days by microdilution checkerboard assay; type: functional; conditions: 168 h; how it was run: as §1
[9] = Cytotoxicity against human MDM assessed as cell viability after 3 days by Alamar blue dye-based fluorocytometric analysis relative to control; conditions: 72 h
[10] = test system: Mycobacterium tuberculosis; test: Antibacterial activity against Mycobacterium tuberculosis H37Rv ATCC 27294T assessed as isoniazid MIC at 4 ug/ml after 7 days by microdilution checkerboard; type: functional; conditions: 168 h; how it was run: as §1
[11] = test system: Mycobacterium tuberculosis; test: Antibacterial activity against Mycobacterium tuberculosis H37Rv ATCC 27294T assessed as ethidium bromide MIC at 0.5 ug/ml after 7 days by microdilution checkerboard assay; type: functional; conditions: 168 h; how it was run: as §1
[12] = test system: Mycobacterium tuberculosis; test: Antibacterial activity against Mycobacterium tuberculosis H37Rv ATCC 27294T assessed as ethidium bromide MIC at 0.25 ug/ml after 7 days by microdilution checkerboard assay; type: functional; conditions: 168 h; how it was run: as §1
[13] = test system: Mycobacterium tuberculosis; test: Antibacterial activity against Mycobacterium tuberculosis H37Rv ATCC 27294T assessed as rifampin MIC at 1 ug/ml after 7 days by microdilution checkerboard assay; type: functional; conditions: 168 h
How it was run: (§2)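 M. tuberculosis H37Rv grown in MB7H9 + 10% OADC at 37 °C to OD600 0.8; plates inoculated at 10^5 CFU/ml. Rifampicin two-fold serially diluted across columns, test compound two-fold diluted down rows (two-dimensional checkerboard). Sealed, 37 °C for seven days, then MTT added and incubated overnight. MIC read as no colour change. Triplicate.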

[14] = test system: Mycobacterium tuberculosis; test: Antibacterial activity against Mycobacterium tuberculosis H37Rv ATCC 27294T assessed as ethidium bromide MIC at 4 ug/ml after 7 days by microdilution checkerboard assay; type: functional; conditions: 168 h; how it was run: as §1
[15] = test system: Mycobacterium tuberculosis; test: Antibacterial activity against Mycobacterium tuberculosis H37Rv ATCC 27294T assessed as ofloxacin MIC at 0.12 ug/ml after 7 days by microdilution checkerboard assay; type: functional; conditions: 168 h; how it was run: as §1
[16] = test system: Mycobacterium tuberculosis; test: Antibacterial activity against Mycobacterium tuberculosis H37Rv ATCC 27294T assessed as amikacin MIC at 8 ug/ml after 7 days by microdilution checkerboard assay; type: functional; conditions: 168 h; how it was run: as §1
[17] = test system: Mycobacterium tuberculosis; test: Antibacterial activity against Mycobacterium tuberculosis H37Rv ATCC 27294T assessed as amikacin MIC at 0.12 ug/ml after 7 days by microdilution checkerboard assay; type: functional; conditions: 168 h; how it was run: as §1
[18] = test system: Mycobacterium tuberculosis; test: Antibacterial activity against Mycobacterium tuberculosis H37Rv ATCC 27294T assessed as rifampin MIC at 8 ug/ml after 7 days by microdilution checkerboard assay; type: functional; conditions: 168 h; how it was run: as §2
[19] = test system: Mycobacterium tuberculosis; test: Antibacterial activity against Mycobacterium tuberculosis H37Rv ATCC 27294T assessed as ofloxacin MIC at 2 ug/ml after 7 days by microdilution checkerboard assay; type: functional; conditions: 168 h; how it was run: as §1
[20] = test system: Mycobacterium tuberculosis; test: Antibacterial activity against Mycobacterium tuberculosis H37Rv ATCC 27294T assessed as isoniazid MIC at 0.12 ug/ml after 7 days by microdilution checkerboard assay; type: functional; conditions: 168 h; how it was run: as §1
[21] = test system: Mycolicibacterium smegmatis; test: Anti-tubercular activity against Mycobacterium smegmatis MC2 155 ATCC 700084 after 3 days by microdilution method; type: functional; conditions: MC2 155 ATCC 700084, 72 h
How it was run: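 M. smegmatis mc2155 grown in MB7H9 + 10% OADC at 37 °C with shaking to OD600 0.8. Inoculum set to 0.5 McFarland, diluted 1:100, and mixed 1:1 with two-fold serial dilutions in MB7H9. Plates incubated 3 days at 37 °C with growth and sterility controls. MIC taken as the lowest concentration with no visible growth.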

[22] = test system: Mycobacterium tuberculosis; test: Antibacterial activity against Mycobacterium tuberculosis H37Rv ATCC 27294T assessed as isoniazid MIC at 0.25 ug/ml after 7 days by microdilution checkerboard assay; type: functional; conditions: 168 h; how it was run: as §1
[23] = test system: Mycobacterium tuberculosis; test: Antibacterial activity against Mycobacterium tuberculosis H37Rv ATCC 27294T assessed as ethidium bromide MIC at 0.12 ug/ml after 7 days by microdilution checkerboard assay; type: functional; conditions: 168 h; how it was run: as §1
[24] = test system: Mycobacterium tuberculosis; test: Antibacterial activity against Mycobacterium tuberculosis H37Rv ATCC 27294T assessed as rifampin MIC at 4 ug/ml after 7 days by microdilution checkerboard assay; type: functional; conditions: 168 h; how it was run: as §2
[25] = test system: Mycobacterium tuberculosis; test: Antibacterial activity against Mycobacterium tuberculosis H37Rv ATCC 27294T assessed as rifampin MIC at 0.12 ug/ml after 7 days by microdilution checkerboard assay; type: functional; conditions: 168 h; how it was run: as §1
[26] = test system: Mycobacterium tuberculosis; test: Antibacterial activity against Mycobacterium tuberculosis H37Rv ATCC 27294T assessed as rifampin MIC at 2 ug/ml after 7 days by microdilution checkerboard assay; type: functional; conditions: 168 h; how it was run: as §2
[27] = test system: Mycobacterium tuberculosis; test: Antibacterial activity against Mycobacterium tuberculosis H37Rv ATCC 27294T assessed as ofloxacin MIC at 0.25 ug/ml after 7 days by microdilution checkerboard assay; type: functional; conditions: 168 h; how it was run: as §1
[28] = test system: Mycobacterium tuberculosis; test: Antibacterial activity against Mycobacterium tuberculosis H37Rv ATCC 27294T assessed as ofloxacin MIC at 0.5 ug/ml after 7 days by microdilution checkerboard assay; type: functional; conditions: 168 h; how it was run: as §1
[29] = test system: Mycobacterium tuberculosis; test: Antibacterial activity against Mycobacterium tuberculosis H37Rv ATCC 27294T assessed as ethidium bromide MIC at 8 ug/ml after 7 days by microdilution checkerboard assay; type: functional; conditions: 168 h; how it was run: as §1
[30] = test system: Mycobacterium tuberculosis; test: Antibacterial activity against Mycobacterium tuberculosis H37Rv ATCC 27294T assessed as isoniazid MIC at 0.5 ug/ml after 7 days by microdilution checkerboard assay; type: functional; conditions: 168 h; how it was run: as §1
[31] = test system: Mycobacterium tuberculosis; test: Antibacterial activity against Mycobacterium tuberculosis H37Rv ATCC 27294T assessed as isoniazid MIC at 8 ug/ml after 7 days by microdilution checkerboard assay; type: functional; conditions: 168 h; how it was run: as §1
[32] = test system: Mycobacterium tuberculosis; test: Antibacterial activity against Mycobacterium tuberculosis H37Rv ATCC 27294T assessed as isoniazid MIC at 2 ug/ml after 7 days by microdilution checkerboard assay; type: functional; conditions: 168 h; how it was run: as §1
[33] = test system: Mycobacterium tuberculosis; test: Antibacterial activity against Mycobacterium tuberculosis H37Rv ATCC 27294T assessed as rifampin MIC at 0.25 ug/ml after 7 days by microdilution checkerboard assay; type: functional; conditions: 168 h; how it was run: as §1
[34] = test system: Mycobacterium tuberculosis; test: Antibacterial activity against Mycobacterium tuberculosis H37Rv ATCC 27294T assessed as amikacin MIC at 0.25 ug/ml after 7 days by microdilution checkerboard assay; type: functional; conditions: 168 h; how it was run: as §1
[35] = test system: Mycobacterium tuberculosis; test: Antibacterial activity against Mycobacterium tuberculosis H37Rv ATCC 27294T assessed as ofloxacin MIC at 8 ug/ml after 7 days by microdilution checkerboard assay; type: functional; conditions: 168 h; how it was run: as §1
[36] = test system: Mycobacterium tuberculosis; test: Antibacterial activity against Mycobacterium tuberculosis H37Rv ATCC 27294T assessed as amikacin MIC at 0.5 ug/ml after 7 days by microdilution checkerboard assay; type: functional; conditions: 168 h; how it was run: as §1
[37] = test system: Mycobacterium tuberculosis; test: Antibacterial activity against Mycobacterium tuberculosis H37Rv ATCC 27294T assessed as isoniazid MIC at 1 ug/ml after 7 days by microdilution checkerboard assay; type: functional; conditions: 168 h; how it was run: as §1
[38] = test system: Mycobacterium tuberculosis; test: Antibacterial activity against Mycobacterium tuberculosis H37Rv ATCC 27294T assessed as rifampin MIC at 0.5 ug/ml after 7 days by microdilution checkerboard assay; type: functional; conditions: 168 h; how it was run: as §2

## CCCSc1nnc(COc2ccccc2C2=NOC(c3ccc(Cl)cc3Cl)C2)n1NC(C)=O (stereo not drawn)
[1]
  MIC: 0.25 µg/mL
[2]
  MIC: 0.25 µg/mL
[3]
  MIC: 0.25 µg/mL
[4]
  MIC: 4 µg/mL (≈ 7.69 µM)
[5]
  MIC: 1 µg/mL
[6]
  MIC: 0.0156 µg/mL
[7]
  MIC: 0.781 µg/mL
[8]
  MIC: 6.25 µg/mL
[9]
  IC50: 128 µg/mL (≈ 245 µM)
[10]
  MIC: 0.00312 µg/mL
[11]
  MIC: 12.5 µg/mL
[12]
  MIC: 12.5 µg/mL
[13]
  MIC: 0.0156 µg/mL
[14]
  MIC: 0.195 µg/mL
[15]
  MIC: 1 µg/mL
[16]
  MIC: 0.0312 µg/mL
[17]
  MIC: 1 µg/mL
[18]
  MIC: 0.0156 µg/mL
[19]
  MIC: 0.0312 µg/mL
[20]
  MIC: 0.1 µg/mL
[21]
  MIC: 1 µg/mL (≈ 1.92 µM)
[22]
  MIC: 0.1 µg/mL
[23]
  MIC: 12.5 µg/mL
[24]
  MIC: 0.0156 µg/mL
[25]
  MIC: 0.0625 µg/mL
[26]
  MIC: 0.0156 µg/mL
[27]
  MIC: 1 µg/mL
[28]
  MIC: 1 µg/mL
[29]
  MIC: 0.195 µg/mL
[30]
  MIC: 0.1 µg/mL
[31]
  MIC: 0.00078 µg/mL
[32]
  MIC: 0.0125 µg/mL
[33]
  MIC: 0.0312 µg/mL
[34]
  MIC: 1 µg/mL
[35]
  MIC: 0.0156 µg/mL
[36]
  MIC: 1 µg/mL
[37]
  MIC: 0.05 µg/mL
[38]
  MIC: 0.0312 µg/mL
